Results: ChEMBL document CHEMBL3425419, “Developing new chemical tools for DNA methyltransferase 1 (DNMT 1): a small-molecule activity-based probe and novel tetrazole-containing inhibitors” (Bioorg Med Chem, 2015)
Calls of active or inactive are those of the source.

Tested on: MCF7
Test: Cytotoxicity against human MCF7 cells after 72 hrs by XTT assay
Type: functional
Settings: not given
Summary of the method: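 MCF-7 breast cancer cells exposed to a range of compound concentrations, and growth read by XTT anti-proliferation assay. GI50 is defined as the concentration giving 50% growth inhibition, taken from dose–response plots.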

Row | Compound | growth inhibition (GI)
1 | COC(=O)[C@H](Cc1ccc(-n2nnc(-c3ccc(F)cc3)n2)cc1)N1C(=O)C=CC1=O | Dose-dependent effect
2 | COC(=O)[C@H](Cc1ccc(-n2nnc(-c3ccc(N(C)C)cc3)n2)cc1)N1C(=O)C=CC1=O | Dose-dependent effect
3 | COC(=O)[C@H](Cc1ccc(-n2nnc(-c3ccc(C(F)(F)F)cc3)n2)cc1)N1C(=O)C=CC1=O | Dose-dependent effect
4 | COC(=O)[C@H](Cc1ccc(-n2nnc(-c3cc(C)cc(C)c3)n2)cc1)N1C(=O)C=CC1=O | Dose-dependent effect
5 | COC(=O)[C@H](Cc1ccc(-n2nnc(-c3ccncc3)n2)cc1)N1C(=O)C=CC1=O | Dose-dependent effect
6 | COC(=O)[C@H](Cc1ccc(-n2nnc(-c3ccccc3)n2)cc1)N1C(=O)C=CC1=O | Dose-dependent effect
7 | C#CCOc1ccc2[nH]cc(C[C@@H](C(=O)OC)N3C(=O)C=CC3=O)c2c1 | Dose-dependent effect
8 | COC(=O)[C@H](Cc1ccc(-n2nnc(-c3cccc4ccccc34)n2)cc1)N1C(=O)C=CC1=O | Dose-dependent effect
9 | COC(=O)[C@H](Cc1ccc(-n2nnc(-c3ccc(OC(F)F)cc3)n2)cc1)N1C(=O)C=CC1=O | Dose-dependent effect
10 | COC(=O)[C@H](Cc1ccc(-n2nnc(-c3ccc(C(C)C)cc3)n2)cc1)N1C(=O)C=CC1=O | Dose-dependent effect
11 | COC(=O)[C@H](Cc1ccc(-n2nnc(-c3ccc(OC)cc3)n2)cc1)N1C(=O)C=CC1=O | Dose-dependent effect
12 | COC(=O)[C@H](Cc1ccc(-n2nnc(-c3cc(F)cc(F)c3)n2)cc1)N1C(=O)C=CC1=O | Dose-dependent effect
13 | CCCCCCOc1ccc(-c2nnn(-c3ccc(C[C@@H](C(=O)OC)N4C(=O)C=CC4=O)cc3)n2)cc1 | Dose-dependent effect

Same assay, conditions: MCF7, 72 h

Row | Compound | GI50
14 | COC(=O)[C@H](Cc1ccc(-n2nnc(-c3ccc(F)cc3)n2)cc1)N1C(=O)C=CC1=O | 1160 nM
15 | COC(=O)[C@H](Cc1ccc(-n2nnc(-c3ccc(N(C)C)cc3)n2)cc1)N1C(=O)C=CC1=O | 1080 nM
16 | O=C(O)[C@H](Cc1c[nH]c2ccccc12)N1C(=O)C=CC1=O | 7310 nM
17 | COC(=O)[C@H](Cc1ccc(-n2nnc(-c3ccc(C(F)(F)F)cc3)n2)cc1)N1C(=O)C=CC1=O | 1770 nM
18 | COC(=O)[C@H](Cc1ccc(-n2nnc(-c3cc(C)cc(C)c3)n2)cc1)N1C(=O)C=CC1=O | 780 nM
19 | COC(=O)[C@H](Cc1ccc(-n2nnc(-c3ccncc3)n2)cc1)N1C(=O)C=CC1=O | 1860 nM
20 | COC(=O)[C@H](Cc1ccc(-n2nnc(-c3ccccc3)n2)cc1)N1C(=O)C=CC1=O | 300 nM
21 | C#CCOc1ccc2[nH]cc(C[C@@H](C(=O)OC)N3C(=O)C=CC3=O)c2c1 | 290 nM
22 | COC(=O)[C@H](Cc1ccc(-n2nnc(-c3cccc4ccccc34)n2)cc1)N1C(=O)C=CC1=O | 480 nM
23 | COC(=O)[C@H](Cc1ccc(-n2nnc(-c3ccc(OC(F)F)cc3)n2)cc1)N1C(=O)C=CC1=O | 730 nM
24 | COC(=O)[C@H](Cc1ccc(-n2nnc(-c3ccc(C(C)C)cc3)n2)cc1)N1C(=O)C=CC1=O | 380 nM
25 | COC(=O)[C@H](Cc1ccc(-n2nnc(-c3ccc(OC)cc3)n2)cc1)N1C(=O)C=CC1=O | 870 nM
26 | COC(=O)[C@H](Cc1ccc(-n2nnc(-c3cc(F)cc(F)c3)n2)cc1)N1C(=O)C=CC1=O | 1100 nM
27 | CCCCCCOc1ccc(-c2nnn(-c3ccc(C[C@@H](C(=O)OC)N4C(=O)C=CC4=O)cc3)n2)cc1 | 6150 nM
28 | O=C(O)[C@H](Cc1c[nH]c2ccccc12)N1C(=O)c2ccccc2C1=O | 128000 nM

Target: DNA (cytosine-5)-methyltransferase 1 (Homo sapiens) (UniProt P26358)
Sequence (P26358 whole entry): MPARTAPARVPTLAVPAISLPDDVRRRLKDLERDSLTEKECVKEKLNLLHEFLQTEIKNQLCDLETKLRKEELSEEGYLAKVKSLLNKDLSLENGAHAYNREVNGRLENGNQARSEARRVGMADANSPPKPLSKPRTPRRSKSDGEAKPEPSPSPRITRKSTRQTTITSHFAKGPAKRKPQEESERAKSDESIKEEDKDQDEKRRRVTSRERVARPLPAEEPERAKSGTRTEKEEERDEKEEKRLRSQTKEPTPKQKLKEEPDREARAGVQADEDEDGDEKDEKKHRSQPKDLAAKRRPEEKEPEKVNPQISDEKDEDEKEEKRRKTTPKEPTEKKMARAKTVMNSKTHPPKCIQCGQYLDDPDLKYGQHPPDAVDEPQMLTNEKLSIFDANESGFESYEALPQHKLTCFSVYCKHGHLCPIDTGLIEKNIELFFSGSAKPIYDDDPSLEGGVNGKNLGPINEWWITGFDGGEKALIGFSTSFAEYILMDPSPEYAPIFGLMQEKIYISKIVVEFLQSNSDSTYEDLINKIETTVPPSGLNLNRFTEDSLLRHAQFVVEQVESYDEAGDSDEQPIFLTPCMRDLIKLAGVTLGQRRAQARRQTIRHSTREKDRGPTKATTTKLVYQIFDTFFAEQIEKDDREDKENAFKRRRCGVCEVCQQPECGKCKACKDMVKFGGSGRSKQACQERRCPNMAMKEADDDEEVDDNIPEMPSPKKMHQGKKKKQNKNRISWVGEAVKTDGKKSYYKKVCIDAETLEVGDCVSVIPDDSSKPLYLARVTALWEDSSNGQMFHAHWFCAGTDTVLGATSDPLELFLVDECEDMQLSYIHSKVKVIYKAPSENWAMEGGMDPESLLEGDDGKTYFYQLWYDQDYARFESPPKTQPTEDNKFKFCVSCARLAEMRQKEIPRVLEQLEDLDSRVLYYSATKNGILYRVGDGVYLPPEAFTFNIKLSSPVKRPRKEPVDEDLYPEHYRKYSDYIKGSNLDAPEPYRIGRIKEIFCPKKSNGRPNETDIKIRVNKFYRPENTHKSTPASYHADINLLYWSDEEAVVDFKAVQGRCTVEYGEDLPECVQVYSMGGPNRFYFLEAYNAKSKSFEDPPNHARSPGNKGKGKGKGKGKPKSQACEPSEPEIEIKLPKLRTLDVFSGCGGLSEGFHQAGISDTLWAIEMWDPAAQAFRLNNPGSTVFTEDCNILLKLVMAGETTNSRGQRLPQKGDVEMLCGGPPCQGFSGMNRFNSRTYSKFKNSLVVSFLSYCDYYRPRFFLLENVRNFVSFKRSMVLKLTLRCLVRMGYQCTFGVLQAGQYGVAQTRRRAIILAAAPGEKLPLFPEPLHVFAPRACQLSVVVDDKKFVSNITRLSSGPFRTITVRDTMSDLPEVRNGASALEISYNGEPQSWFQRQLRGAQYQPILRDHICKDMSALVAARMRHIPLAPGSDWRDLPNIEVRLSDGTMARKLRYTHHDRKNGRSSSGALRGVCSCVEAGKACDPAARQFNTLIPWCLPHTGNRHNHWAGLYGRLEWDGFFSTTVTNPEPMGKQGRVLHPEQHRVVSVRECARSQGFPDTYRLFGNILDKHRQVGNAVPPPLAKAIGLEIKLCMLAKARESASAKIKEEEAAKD
Test: Binding affinity to DNMT1 in human MCF7 cells at 10 uM preincubated for 1 hr post RG108, 1149 and (S)-Methyl 2-(2,5-dioxo-2,5-dihydro-1H-pyrrol-1-yl)-3-(4-(5-phenyl-2H-tetrazol-2-yl)phenyl)propanoate treatment followed by clicked with TER-Biotin-N3 for 2 hrs and pull down by Western blot analysis
Type: cell-based
Settings: not given
Summary of the method: (§1)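 Freshly prepared MCF-7 lysate (100 µg) labelled with 10 µM alkyne probe for 1 h at room temperature, then CuAAC click for 2 h. TER-PEG-N3 was used for in-gel fluorescence scanning, and TER-Biotin-N3 for pull-down followed by western blot against DNMT1. DMSO-treated cells served as the negative control.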

Row | Compound | Activity
29 | C#CCOc1ccc2[nH]cc(C[C@@H](C(=O)OC)N3C(=O)C=CC3=O)c2c1 | Active

Target: DNA (cytosine-5)-methyltransferase 1 (Homo sapiens) (UniProt P26358)
Test: Competitive inhibition of DNMT1 in (S)-Methyl 2-(2,5-dioxo-2,5-dihydro-1H-pyrrol-1-yl)-3-(5-(prop-2-yn-1-yloxy)-1H-indol-3-yl)propanoate labeled human MCF7 cells at 50 to 500 uM preincubated for 1 hr followed by cell labeling for 1 hr and clicked with TER-biotin-N3 for 2 hrs and pull down by Western blot analysis
Type: cell-based
Settings: not given
Summary of the method: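 Mammalian cells pretreated with competitor at 50, 100 or 500 µM. Their lysates were then labelled with 10 µM alkyne probe for 1 h at room temperature and clicked for 2 h with TER-Biotin-N3. DNMT1 (~183 kDa) was detected by pull-down and western blot, with DMSO as the negative control.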

Row | Compound | inhibition
30 | O=C(O)[C@H](Cc1c[nH]c2ccccc12)N1C(=O)C=CC1=O | Active
31 | COC(=O)[C@H](Cc1ccc(-n2nnc(-c3ccccc3)n2)cc1)N1C(=O)C=CC1=O | Active
32 | O=C(O)[C@H](Cc1c[nH]c2ccccc12)N1C(=O)c2ccccc2C1=O | Active

Target: DNA (cytosine-5)-methyltransferase 1 (Homo sapiens) (UniProt P26358)
Test: Competitive inhibition of DNMT1 in (S)-Methyl 2-(2,5-dioxo-2,5-dihydro-1H-pyrrol-1-yl)-3-(5-(prop-2-yn-1-yloxy)-1H-indol-3-yl)propanoate labeled human MCF7 cells at 100 uM preincubated for 1 hr followed by cell labeling for 30 mins and clicked with TER-PEG-N3 measured after 2 hrs by Hoechst 33342 staining-based immunofluorescence assay
Settings: not given
Summary of the method: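 Live MCF-7 cells pretreated with competitor at 100 µM for 1 h, then given 5 µM alkyne probe for 30 min in the incubator. Cells were fixed (3.7% formaldehyde), permeabilised (0.1% Triton X-100), clicked with TER-PEG-N3, immunostained with anti-DNMT1 and Hoechst-stained. Imaging was by fluorescence microscopy in four channels (bright-field, probe, IF, nuclear).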

Row | Compound | inhibition
33 | O=C(O)[C@H](Cc1c[nH]c2ccccc12)N1C(=O)C=CC1=O | Active
34 | COC(=O)[C@H](Cc1ccc(-n2nnc(-c3ccccc3)n2)cc1)N1C(=O)C=CC1=O | Active
35 | O=C(O)[C@H](Cc1c[nH]c2ccccc12)N1C(=O)c2ccccc2C1=O | Active

Tested on: MCF7
Test: Induction of apoptosis in human MCF7 cells assessed as apoptotic cells at 10 uM after 6 hrs by FITC-Annexin V/propidium iodide staining-based FACS analysis relative to control
Type: functional
Settings: not given
Summary of the method: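 Live MCF-7 cells treated with inhibitors at 10 µM, then stained with FITC Annexin V (apoptosis) and propidium iodide (cell death). Signals were quantified by flow cytometry against DMSO-treated cells.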

Row | Compound | Activity
36 | COC(=O)[C@H](Cc1ccc(-n2nnc(-c3ccccc3)n2)cc1)N1C(=O)C=CC1=O | Active
37 | C#CCOc1ccc2[nH]cc(C[C@@H](C(=O)OC)N3C(=O)C=CC3=O)c2c1 | 61%
38 | O=C(O)[C@H](Cc1c[nH]c2ccccc12)N1C(=O)c2ccccc2C1=O | Active

Tested on: not listed separately
Test: Drug uptake in nucleus of human MCF7 cells at 5 uM preincubated for 30 hrs post RG108, 1149 and (S)-Methyl 2-(2,5-dioxo-2,5-dihydro-1H-pyrrol-1-yl)-3-(4-(5-phenyl-2H-tetrazol-2-yl)phenyl)propanoate treatment followed by clicked with TER-PEG-N3 measured after 2 hrs by Hoechst 33342 staining-based immunofluorescence assay
Type: ADME, cell-based
Settings: mcf7, 2 h, in the assay text read “30 min” for “30 hrs”
Summary of the method: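 MCF-7 cells incubated with 5 µM alkyne probe for 30 min in the incubator, fixed with 3.7% formaldehyde, permeabilised with 0.1% Triton X-100 and clicked with TER-PEG-N3. Anti-DNMT1 immunofluorescence and Hoechst nuclear staining followed. Localisation was read by fluorescence microscopy, with DMSO-only cells as control.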

Row | Compound | Drug uptake
39 | C#CCOc1ccc2[nH]cc(C[C@@H](C(=O)OC)N3C(=O)C=CC3=O)c2c1 | Active

Target: DNA (cytosine-5)-methyltransferase 1 (Homo sapiens) (UniProt P26358)
Test: Inhibition of recombinant DNMT1 (unknown origin) after 90 mins by fluorescence assay
Settings: not given

Row | Compound | inhibition
40 | COC(=O)[C@H](Cc1ccc(-n2nnc(-c3ccc(F)cc3)n2)cc1)N1C(=O)C=CC1=O | Active
41 | COC(=O)[C@H](Cc1ccc(-n2nnc(-c3ccc(N(C)C)cc3)n2)cc1)N1C(=O)C=CC1=O | Active
42 | O=C(O)[C@H](Cc1c[nH]c2ccccc12)N1C(=O)C=CC1=O | Active
43 | COC(=O)[C@H](Cc1ccc(-n2nnc(-c3ccc(C(F)(F)F)cc3)n2)cc1)N1C(=O)C=CC1=O | Active
44 | COC(=O)[C@H](Cc1ccc(-n2nnc(-c3cc(C)cc(C)c3)n2)cc1)N1C(=O)C=CC1=O | Active
45 | COC(=O)[C@H](Cc1ccc(-n2nnc(-c3ccncc3)n2)cc1)N1C(=O)C=CC1=O | Active
46 | COC(=O)[C@H](Cc1ccc(-n2nnc(-c3ccccc3)n2)cc1)N1C(=O)C=CC1=O | Active
47 | COC(=O)[C@H](Cc1ccc(-n2nnc(-c3cccc4ccccc34)n2)cc1)N1C(=O)C=CC1=O | Active
48 | COC(=O)[C@H](Cc1ccc(-n2nnc(-c3ccc(OC(F)F)cc3)n2)cc1)N1C(=O)C=CC1=O | Active
49 | COC(=O)[C@H](Cc1ccc(-n2nnc(-c3ccc(C(C)C)cc3)n2)cc1)N1C(=O)C=CC1=O | Active
50 | COC(=O)[C@H](Cc1ccc(-n2nnc(-c3ccc(OC)cc3)n2)cc1)N1C(=O)C=CC1=O | Active
51 | COC(=O)[C@H](Cc1ccc(-n2nnc(-c3cc(F)cc(F)c3)n2)cc1)N1C(=O)C=CC1=O | Active
52 | CCCCCCOc1ccc(-c2nnn(-c3ccc(C[C@@H](C(=O)OC)N4C(=O)C=CC4=O)cc3)n2)cc1 | Active
53 | O=C(O)[C@H](Cc1c[nH]c2ccccc12)N1C(=O)c2ccccc2C1=O | Active

Tested on: MCF7
Test: Induction of apoptosis in human MCF7 cells assessed as dead cells at 10 uM after 6 hrs by FITC-Annexin V/propidium iodide staining-based FACS analysis relative to control
Type: functional
Settings: not given
Summary of the method: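 Live MCF-7 cells treated with compound at 10 µM, then stained with FITC-Annexin V (apoptotic cells) and propidium iodide (dead cells). Signals quantified by flow cytometry and read from histograms.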

Row | Compound | Activity
54 | COC(=O)[C@H](Cc1ccc(-n2nnc(-c3ccccc3)n2)cc1)N1C(=O)C=CC1=O | Active
55 | O=C(O)[C@H](Cc1c[nH]c2ccccc12)N1C(=O)c2ccccc2C1=O | Active

Target: DNA (cytosine-5)-methyltransferase 1 (Homo sapiens) (UniProt P26358)
Test: Binding affinity to DNMT1 in human MCF7 cells at 10 uM preincubated for 1 hr post RG108, 1149 and (S)-Methyl 2-(2,5-dioxo-2,5-dihydro-1H-pyrrol-1-yl)-3-(4-(5-phenyl-2H-tetrazol-2-yl)phenyl)propanoate treatment followed by CuAAC click chemistry application measured after 2 hrs by gel fluorescence scanning assay
Type: cell-based
Settings: not given
Summary of the method: as §1

Row | Compound | Activity
56 | C#CCOc1ccc2[nH]cc(C[C@@H](C(=O)OC)N3C(=O)C=CC3=O)c2c1 | inactive
